From ChEMBL document CHEMBL1144601, “Synthesis and antiproliferative properties of N3/8-disubstituted 3,8-diazabicyclo[3.2.1]octane analogues of 3,8-bis[2-(3,4,5-trimethoxyphenyl)pyridin-4-yl]methyl-piperazine” (Eur J Med Chem, 2007) come the findings set out here.

Assay [1] concerns MCF7. Nature of the assay: Antiproliferative activity against human MCF7 cells by MTT assay. It counts as functional, cell-based. The procedure, abridged:
(§1)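 Exponentially growing cells resuspended in growth medium with serial drug dilutions; viability read by MTT after 96 h at 37 °C, with untreated controls allowed at least three rounds of multiplication. IC50 is the concentration cutting proliferation by 50%, mean ± SD of three independent determinations. Haematological lines were grown in RPMI-1640 with 10% FCS and antibiotics. Solid-tumour lines were grown in their own media with 10% FCS.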
Background: Tetrazolium assays rely on reduction of a dye to a coloured formazan, in cell work by metabolically active cells.

In assay [2] the test system is MCF7. Kind of assay: Induction of apoptosis in human MCF7 cells up to 50 uM after 24 hrs by propidium iodide satining assay. It counts as functional, cell-based. An outline of the steps:
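MCF-7 cells treated at 10–50 µM for 24 h were washed in PBS. They were resuspended in 0.1% sodium citrate, 0.1% Triton X-100 and 50 µg/mL propidium iodide, then kept 30 min at 4 °C in the dark. Nuclei were read by flow cytometry on a log scale with debris gated out. The % hypodiploid nuclei is from three experiments in triplicate.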

In another assay the test system is WIL2-NS. Nature of the assay: Antiproliferative activity against human WIL-2NS cells by MTT assay. Format: functional, cell-based. The procedure, abridged: as §1
In assay [3] the test system is MCF7. Kind of assay: Cell cycle arrest in MCF7 cells by accumulation at G2/M phase at 10 uM after 24 hrs. Format: functional, Homo sapiens. An outline of the steps:
(§2)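 MCF-7 cells grown in DMEM with 2 mM L-glutamine and 10% heat-inactivated FBS, seeded at 5×10^5 cells/well. After 24 h they were exposed to compound at 10 µM for 24 h. Cells plus supernatant were collected, stained with Nicoletti reagent and DNA content read by flow cytometry (FL2, linear amplification). Phase distribution was modelled from the histograms.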

A further assay concerns SK-MES-1. Nature of the assay: Antiproliferative activity against human SKMES1 cells by MTT assay. It counts as functional, cell-based. An outline of the steps:
as §1

A further assay deals with CCRF-SB. Kind of assay: Antiproliferative activity against human CCRF-SB cells by MTT assay. It counts as functional, cell-based. An outline of the steps: as §1
For a further assay, the system named is CCRF-CEM. Kind of assay: Antiproliferative activity against human CCRF-CEM cells by MTT assay. It counts as functional, cell-based. An outline of the steps:
as §1

The subject of assay [4] is MCF7. Nature of the assay: Increase in p21/WAF1 expression level in MCF7 cells at 10 uM after 24 hrs. Format: functional, cell-based. The conditions noted are these: Homo sapiens, TDE = time-dependent effect. The procedure, abridged:
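MCF-7 cells plated at 5×10^5 per 6-cm plate the day before were treated at 10 µM for various times. Lysates were made by freeze-thaw in Tris-HCl buffer with protease and phosphatase inhibitors. 30 µg protein was run on 10% SDS-PAGE and transferred to nitrocellulose. Blots were probed overnight at 4 °C with anti-p21 monoclonal (1:200), then a secondary antibody, and detected by ECL; three experiments.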

The next assay deals with SK-MEL-28. Nature of the assay: Antiproliferative activity against human SK-MEL-28 cells by MTT assay. It counts as functional, cell-based. The procedure, abridged: as §1
The test system of the next assay is HepG2. Nature of the assay: Antiproliferative activity against human HepG2 cells by MTT assay. Format: functional, cell-based. An outline of the steps: as §1
Assay [5] deals with MCF7. Nature of the assay: Cell cycle arrest in MCF7 cells by accumulation at S phase at 10 uM after 24 hrs. It counts as functional, Homo sapiens. An outline of the steps:
as §2

A further assay relates to MT4. Kind of assay: Antiproliferative activity against human MT4 cells by MTT assay. Format: functional, cell-based. The procedure, abridged: as §1
A further assay concerns DU-145. Kind of assay: Antiproliferative activity against human DU145 cells by MTT assay. Format: functional, cell-based. The procedure, abridged:
as §1

Assay [6] has as its system MCF7. Kind of assay: Cell cycle arrest in MCF7 cells by accumulation at GO/G1 phase at 10 uM after 24hrs. Format: functional, Homo sapiens. The procedure, abridged:
as §2

Assay [7] is described as follows: Antiproliferative activity against human CRL7065 cells by MTT assay. Format: functional, cell-based. The note with it: CRL-7065. The procedure, abridged:
as §1

Molecules are shown by their SMILES. Active and inactive are the calls of the source. The calls are words filed in the database; no cut-off is given here.

Turning to `COc1cc(-c2cc(CN3CC4CCC(C3)N4Cc3ccnc(-c4cc(OC)c(OC)c(OC)c4)c3)ccn2)cc(OC)c1OC`, the IC50 – broadly, the concentration that gives 50% inhibition – was 5 µM in the assay on MCF7 [1]; 3 µM in the assay on WIL2-NS; 10 µM in the assay on SK-MES-1; 3 µM in the assay with CCRF-SB; 2 µM with CCRF-CEM; 4 µM with SK-MEL-28. Moreover, the 50% inhibitory concentration (IC50) was 8 µM with HepG2, 2 µM in the assay with MT4, 14 µM in the assay on DU-145 and more than 100 µM in assay [7]. In addition, in the assay with MCF7 [2], the result was inactive. Further, the Activity with MCF7 [3] is 7.5%; with MCF7 [4] it was “tde”; in the assay with MCF7 [5] it was 4.6%; with MCF7 [6], 87%.
